The results in this text go back to ChEMBL document CHEMBL4028873, “The Discovery of a Dual TTK Protein Kinase/CDC2-Like Kinase (CLK2) Inhibitor for the Treatment of Triple Negative Breast Cancer Initiated from a Phenotypic Screen” (J Med Chem, 2017).

Series [1] concerns CAL-51. The series can be described thus: Cytotoxicity against human CAL51 cells assessed as reduction in cell viability after 3 days by CellTiter-Glo assay. The series is classed as functional, cell-based. The conditions noted are these: CAL-51, 72 h.
The subject of series [2] is BT-474. As to the kind of experiment: Cytotoxicity against human BT474 cells assessed as reduction in cell viability after 3 days by CellTiter-Glo assay. The series is classed as cell-based. The settings on record: BT-474, 72 h.
The subject of series [3] is Mus musculus. As to the kind of experiment: Toxicity in SCID mouse xenografted with human CAL51 cells assessed as loss in body weight at 5 mg/kg, iv administered every 4 days for 16 days relative to control. The series is classed as organism-based. The conditions noted are these: in vivo.
Series [4] concerns CAL-51. As to the kind of experiment: Antiproliferative activity against human CAL51 cells xenografted in SCID mouse assessed as tumor growth inhibition at 5 mg/kg, iv administered every 4 days for 16 days. The series is classed as functional, organism-based. In short, it runs like this:
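Mice bearing tumors of about 125 mm3 randomized (n = 8−10/group) and given compound intravenously at the listed doses and schedules. Tumors measured twice weekly by digital caliper on long and short axes; volume = width² × length/2.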

Series [5] in a line: Metabolic stability in rat liver S9 fraction assessed as percent of compound remaining after 60 mins. The settings on record: read-out: Stability. The series is classed as ADME, tissue-based.
Series [6] in a line: Metabolic stability in human liver S9 fraction assessed as percent of compound remaining after 60 mins. The series is classed as ADME, tissue-based. The settings on record: read-out: Stability.
Series [7] in a line: Clearance in rat at 2 mg/kg, iv. The series is classed as ADME, organism-based. The settings on record: in vivo.
Series [8] in a line: Volume of distribution at steady state in rat at 2 mg/kg, iv. The series is classed as ADME, organism-based. The settings on record: in vivo, read-out: Vdss.
Series [9] is described as follows: Mean residence time in rat at 2 mg/kg, iv. The series is classed as ADME, organism-based. The settings on record: in vivo.
The nature of series [10]: Clearance in SCID mouse at 10 mg/kg, iv. The series is classed as ADME, organism-based. The settings on record: in vivo.
Series [11] is described as follows: Mean residence time in SCID mouse at 10 mg/kg, iv. The series is classed as ADME, organism-based. The settings on record: in vivo.

Activity calls are given as the source filed them. The calls are words filed in the database; no cut-off is given here.

For the molecule `COc1cc(C(=O)N2CCOCC2)ccc1Nc1nc(OC2CCCC2)c2c(-c3ccc4nc(C)oc4c3)c[nH]c2n1`, the results for the IC50 in series [1] and in [2] were 0.351 µM and 6.39 µM, respectively.
Take `CC(=O)O[C@@]12CO[C@@H]1C[C@H](O)[C@@]1(C)C(=O)[C@H](O)C3=C(C)[C@@H](OC(=O)[C@H](O)[C@@H](NC(=O)OC(C)(C)C)c4ccccc4)C[C@@](O)([C@@H](OC(=O)c4ccccc4)[C@H]21)C3(C)C` [DOCETAXEL ANHYDROUS]: in series [3], the Activity is on record as 20%. The TGI result in series [4] was “Active”.
`CNC(=O)c1ccc(Nc2nc(O[C@H]3CC[C@@](C)(O)CC3)c3c(-c4ccc5nc(C)oc5c4)c[nH]c3n2)c(OC)c1`: the results for the IC50 in series [1] and in series [2] were 0.008 µM and 10 µM, respectively. The values for the remaining at 1 h in series [5] and in [6] were 76% and 65%, respectively. Further, the clearance in series [7] stood at 1.06 L/h/kg; in series [10] it was 3.13 L/h/kg. Further, the Vd in [8] was 2.9 L/kg. Further, the figures for the mean residence time (MRT) in series [9] and in series [11] were 2.9 h and 1 h, respectively.
As for `COc1cc(C(=O)N2CCN(C)CC2)ccc1Nc1nc(OC2CCCC2)c2c(-c3ccc4nc(C)oc4c3)c[nH]c2n1`, the IC50 was determined as 0.037 µM in [1] and 3.21 µM in [2].
Regarding `COc1cc(C(=O)N(C)C)ccc1Nc1nc(OC2CCCC2)c2c(-c3ccc4nc(C)oc4c3)c[nH]c2n1`, the IC50 in [1] was determined as 0.113 µM; in series [2], 8.31 µM.
With `CNC(=O)c1ccc(Nc2nc(OC3CCCC3)c3c(-c4ccc(-c5ccn[nH]5)cc4)c[nH]c3n2)c(OC)c1`, the IC50 in series [1] was found to be 0.061 µM; in series [2], 10 µM. In addition, the remaining at 1 h in series [5] was determined as 84%.
As for `CNC(=O)c1ccc(Nc2nc(OC3CCCC3)c3c(-c4cccnc4)c[nH]c3n2)c(OC)c1`, the IC50 in series [1] was 0.079 µM; in [2], 10 µM. Moreover, the remaining at 1 h in [5] was 59%.
In the case of `CNC(=O)c1ccc(Nc2nc(O[C@H]3CC[C@](C)(O)CC3)c3c(-c4ccc5nc(C)oc5c4)c[nH]c3n2)c(OC)c1`, the IC50 in [1] stood at 0.015 µM; in [2], 0.893 µM.
Take `CNC(=O)c1ccc(Nc2nc(OC3COC3)c3c(-c4ccc5nc(C)oc5c4)c[nH]c3n2)c(OC)c1`: the values for the IC50 in [1] and in [2] were 0.008 µM and 0.243 µM, respectively.
As for `CNC(=O)c1ccc(Nc2nc(O[C@H]3CCOC3)c3c(-c4ccc5nc(C)oc5c4)c[nH]c3n2)c(OC)c1`, the IC50 in series [1] amounted to 0.017 µM; in series [2], 3.76 µM. The remaining at 1 h in series [5] and in series [6] was 62% throughout. Further, the clearance was determined as 1.64 L/h/kg in [7] and 1.15 L/h/kg in series [10]. Also, the Vd in [8] was determined as 1.6 L/kg. Further, the MRT in [9] stood at 1 h; in [11], 0.73 h.
Consider `CNC(=O)c1ccc(Nc2nc(OC3CCCC3)c3c(-c4ccc5nc[nH]c5c4)c[nH]c3n2)c(OC)c1`, for which the IC50 worked out at 0.017 µM in [1] and 0.158 µM in series [2]. In addition, the remaining at 1 h in [5] was 46%.
For the molecule `COc1cc(C(=O)NCC(C)(C)O)ccc1Nc1nc(OC2CCCC2)c2c(-c3ccc4nc(C)oc4c3)c[nH]c2n1`, the IC50 in series [1] is 0.061 µM; in series [2], 10 µM.
Regarding `CNC(=O)c1ccc(Nc2nc(OC3CCCC3)c3c(-c4ccc5oc(C)nc5c4)c[nH]c3n2)c(OC)c1`, the figures for the IC50 in series [1] and in [2] were 0.642 µM and 10 µM, respectively. The remaining at 1 h in series [5] came out at 86%.
The matching figures for `CNC(=O)c1ccc(Nc2nc(OC3CCCC3)c3c(-c4ccncc4)c[nH]c3n2)c(OC)c1`: 0.017 µM, 10 µM and 83%.
For the molecule `COc1cc(C(=O)NC2COC2)ccc1Nc1nc(OC2CCCC2)c2c(-c3ccc4nc(C)oc4c3)c[nH]c2n1`, the IC50 is 0.123 µM in series [1] and 10 µM in series [2]. Also, the remaining at 1 h in series [5] is 91%; in [6] it was 79%. Also, the clearance in series [7] was 0.78 L/h/kg; in [10] it was 0.858 L/h/kg. Further, in [8], the Vd amounted to 3.7 L/kg. Also, the figures for the MRT in series [9] and in [11] were 4.7 h and 1.4 h, respectively.
For the molecule `CNC(=O)c1ccc(Nc2nc(OC3CCCC3)c3c(-c4ccc5nc(C)oc5c4)c[nH]c3n2)c(C)c1`, the concentration for half-maximal inhibition (IC50) in series [1] amounted to 0.349 µM; in series [2], 9.61 µM.
As for `CNC(=O)c1ccc(Nc2nc(OC3CCCC3)c3c(-c4cccc(CO)c4)c[nH]c3n2)c(OC)c1`, the IC50 in series [1] stood at 0.03 µM; in series [2] it was 9.99 µM. For the same molecule, in [5], the remaining at 1 h came to 54%.
As to `COc1cc(C(=O)NC(C)(C)CO)ccc1Nc1nc(OC2CCCC2)c2c(-c3ccc4nc(C)oc4c3)c[nH]c2n1`, the half-maximal inhibitory concentration (IC50) in [1] stood at 0.109 µM; in series [2], 6.09 µM.
In the case of `CNC(=O)c1ccc(Nc2nc(OC3CCCC3)c3c(-c4ccc(OC)cc4)c[nH]c3n2)c(OC)c1`, the figures for the concentration for half-maximal inhibition (IC50) in series [1] and in [2] were 0.491 µM and 10 µM, respectively. The remaining at 1 h in series [5] was 76%.
On to `CNC(=O)c1ccc(Nc2nc(OC3CCCC3)c3c(-c4ccc(CO)cc4)c[nH]c3n2)c(OC)c1`, for which the concentration for half-maximal inhibition (IC50) in series [1] was 0.089 µM; in series [2], 10 µM. Besides, the remaining at 1 h in series [5] amounted to 18%.
`CNC(=O)c1ccc(Nc2nc(OCCO)c3c(-c4ccc5nc(C)oc5c4)c[nH]c3n2)c(OC)c1`: the IC50 came out at 0.056 µM in series [1] and 0.694 µM in series [2].
Take `CNC(=O)c1ccc(Nc2nc(OC3CCCC3)c3c(-c4ccc5cn[nH]c5c4)c[nH]c3n2)c(OC)c1`: the IC50 in series [1] came out at 0.338 µM; in series [2] it was 10 µM. Further, the remaining at 1 h in series [5] worked out at 85%.
Consider `COc1ccccc1Nc1nc(OC2CCCC2)c2c(-c3ccc4nc(C)oc4c3)c[nH]c2n1`, for which the 50% inhibitory concentration (IC50) in [1] is 0.771 µM; in series [2], 10 µM.
In the case of `CNC(=O)c1ccc(Nc2nc(OC3CCOCC3)c3c(-c4ccc5nc(C)oc5c4)c[nH]c3n2)c(OC)c1`, the values for the IC50 in series [1] and in series [2] were 0.02 µM and 10 µM, respectively. The remaining at 1 h in [5] is 75%; in [6] it was 70%. Besides, the clearance came to 1.36 L/h/kg in [7] and 4.06 L/h/kg in series [10]. The Vd in series [8] was found to be 3.8 L/kg. Besides, the MRT in series [9] was determined as 2.9 h; in series [11] it was 1.8 h.
Take `CNC(=O)c1ccc(Nc2nc(OC3CCC3)c3c(-c4ccc5nc(C)oc5c4)c[nH]c3n2)c(OC)c1`: the IC50 in [1] is 0.047 µM; in [2], 10 µM.
Regarding `CNC(=O)c1ccc(Nc2nc(OC3CCCC3)c3c(-c4ccc(O)cc4)c[nH]c3n2)c(OC)c1`, the IC50 in series [1] was determined as 0.013 µM; in series [2], 3.32 µM. In addition, the remaining at 1 h in [5] was 1%.
For the molecule `CNC(=O)c1ccc(Nc2nc(OC3CCCC3)c3c(-c4cccc(O)c4)c[nH]c3n2)c(OC)c1`, the IC50 in series [1] was found to be 0.071 µM; in [2], 10 µM.
With `CNC(=O)c1ccc(Nc2nc(OC3CCCC3)c3c(-c4ccccc4)c[nH]c3n2)c(OC)c1`, the IC50 in series [1] was determined as 0.496 µM; in series [2], 10 µM. For the same molecule, the remaining at 1 h in [5] was determined as 86%.
Regarding `CNC(=O)c1ccc(Nc2nc(OC3CCCC3)c3c(-c4cc[nH]n4)c[nH]c3n2)c(OC)c1`, the IC50 amounted to 0.46 µM in series [1] and 10 µM in series [2]. In series [5], the remaining at 1 h turned out to be 53%.
`CNC(=O)c1ccc(Nc2nc(OC(C)C)c3c(-c4ccc5nc(C)oc5c4)c[nH]c3n2)c(OC)c1`: the IC50 in [1] came out at 0.04 µM; in [2], 0.946 µM. Also, the remaining at 1 h in [5] is 69%; in series [6] it was 78%. Moreover, the figures for the clearance in [7] and in series [10] were 2.03 L/h/kg and 0.463 L/h/kg, respectively. In addition, the Vd in series [8] turned out to be 7.2 L/kg. In addition, the MRT in [9] was determined as 3.5 h; in [11] it was 4.8 h.
Take `CNC(=O)c1ccc(Nc2nc(O)c3c(-c4ccc5nc(C)oc5c4)c[nH]c3n2)c(OC)c1`: the half-inhibitory concentration (IC50) in series [1] and in series [2] was 10 µM throughout.
In the case of `CNC(=O)c1ccc(Nc2nc(OC3CCCC3)c3c(-c4ccc(-c5nnc[nH]5)cc4)c[nH]c3n2)c(OC)c1`, the IC50 in series [1] is 0.077 µM; in [2] it was 4.86 µM. For the same molecule, in [5], the remaining at 1 h is 84%.
For `CNC(=O)c1ccc(Nc2nc(OCCOC)c3c(-c4ccc5nc(C)oc5c4)c[nH]c3n2)c(OC)c1`, the IC50 in [1] amounted to 0.147 µM; in [2], 3.76 µM.
`CNC(=O)c1ccc(Nc2nc(OC3CCCC3)c3c(-c4cn[nH]c4)c[nH]c3n2)c(OC)c1`: the values for the IC50 in series [1] and in series [2] were 0.009 µM and 8.12 µM, respectively. Also, the remaining at 1 h in series [5] was 36%.
With `CNC(=O)c1ccc(Nc2nc(OC3CCCC3)c3c(-c4ccc(-c5ncc[nH]5)cc4)c[nH]c3n2)c(OC)c1`, the IC50 in [1] turned out to be 0.008 µM; in series [2], 1.73 µM. Besides, the remaining at 1 h in series [5] came out at 64%.
